From ChEMBL document CHEMBL1154083, “Synthesis and structure-activity relationship of 3beta-(4-alkylthio, -methylsulfinyl, and -methylsulfonylphenyl)tropane and 3beta-(4-alkylthiophenyl)nortropane derivatives for monoamine transporters” (Bioorg Med Chem, 2009)

Columns and labels:
[1] = molecular target: Sodium-dependent serotonin transporter (Homo sapiens, UniProt P31645); test: Displacement of [3H]paroxetine from 5-HTT
How it was run: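 Inhibition of [3H]paroxetine binding at 5-HTT, a single-site transporter, with Ki calculated from it. Compounds tested as HCl or tartrate salts. Mean ± standard error of three or four experiments, each run in triplicate.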

[2] = Selectivity ratio of Ki for NET to Ki for 5-HTT
How it was run: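 NET/5-HTT selectivity: NET Ki (from [3H]nisoxetine binding) divided by 5-HTT Ki (from [3H]paroxetine binding). Both values are means of three or four triplicate experiments.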

[3] = molecular target: Sodium-dependent noradrenaline transporter (Homo sapiens, UniProt P23975); test: Displacement of [3H]nisoxetine from NET
Sequence of Sodium-dependent noradrenaline transporter (P23975 whole entry): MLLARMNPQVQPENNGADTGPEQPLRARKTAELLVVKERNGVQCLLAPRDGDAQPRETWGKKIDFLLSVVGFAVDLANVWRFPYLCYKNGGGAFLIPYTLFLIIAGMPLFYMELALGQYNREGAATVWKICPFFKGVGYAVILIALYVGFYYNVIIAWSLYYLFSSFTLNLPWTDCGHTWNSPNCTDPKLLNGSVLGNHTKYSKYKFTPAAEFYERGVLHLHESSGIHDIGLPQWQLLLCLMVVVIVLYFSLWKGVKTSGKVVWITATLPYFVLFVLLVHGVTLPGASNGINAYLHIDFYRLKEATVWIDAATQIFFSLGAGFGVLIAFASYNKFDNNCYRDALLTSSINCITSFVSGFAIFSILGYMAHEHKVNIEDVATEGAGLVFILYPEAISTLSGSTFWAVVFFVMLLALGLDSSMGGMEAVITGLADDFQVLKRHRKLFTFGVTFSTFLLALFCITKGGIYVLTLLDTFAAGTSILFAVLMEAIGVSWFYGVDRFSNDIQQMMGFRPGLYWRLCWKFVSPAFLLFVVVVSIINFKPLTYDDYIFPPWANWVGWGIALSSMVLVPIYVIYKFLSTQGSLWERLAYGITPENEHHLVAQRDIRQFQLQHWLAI

[4] = Selectivity ratio of Ki for NET to IC50 for DAT
How it was run: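 NET/DAT selectivity: NET Ki (from [3H]nisoxetine binding) divided by DAT IC50 (from [3H]WIN35,428 binding). Both values are means of three or four triplicate experiments.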

[5] = molecular target: Sodium-dependent dopamine transporter (Homo sapiens, UniProt Q01959); test: Displacement of [3H]WIN-35428 from DAT
Sequence of Sodium-dependent dopamine transporter (Q01959 whole entry): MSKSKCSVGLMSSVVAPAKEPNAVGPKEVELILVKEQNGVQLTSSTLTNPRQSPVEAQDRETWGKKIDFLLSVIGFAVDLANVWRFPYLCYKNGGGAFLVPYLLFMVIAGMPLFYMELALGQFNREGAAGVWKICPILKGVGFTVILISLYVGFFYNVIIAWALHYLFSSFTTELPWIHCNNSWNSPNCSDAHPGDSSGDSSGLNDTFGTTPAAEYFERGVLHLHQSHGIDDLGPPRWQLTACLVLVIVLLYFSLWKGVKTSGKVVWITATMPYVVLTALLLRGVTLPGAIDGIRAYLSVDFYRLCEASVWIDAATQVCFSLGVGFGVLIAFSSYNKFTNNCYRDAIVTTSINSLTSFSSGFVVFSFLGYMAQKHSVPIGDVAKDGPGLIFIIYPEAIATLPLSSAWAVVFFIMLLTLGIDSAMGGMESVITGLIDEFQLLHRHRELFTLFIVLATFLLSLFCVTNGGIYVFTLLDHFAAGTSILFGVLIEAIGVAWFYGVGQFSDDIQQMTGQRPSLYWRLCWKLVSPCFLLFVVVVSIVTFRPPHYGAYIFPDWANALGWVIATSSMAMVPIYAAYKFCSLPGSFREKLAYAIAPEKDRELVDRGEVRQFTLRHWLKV
How it was run: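 [3H]WIN35,428 displacement at DAT; IC50 reported because DAT has two binding sites. Compounds tested as HCl or tartrate salts. Mean ± standard error of three or four experiments, each run in triplicate.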

Sequence of Sodium-dependent serotonin transporter (P31645 whole entry): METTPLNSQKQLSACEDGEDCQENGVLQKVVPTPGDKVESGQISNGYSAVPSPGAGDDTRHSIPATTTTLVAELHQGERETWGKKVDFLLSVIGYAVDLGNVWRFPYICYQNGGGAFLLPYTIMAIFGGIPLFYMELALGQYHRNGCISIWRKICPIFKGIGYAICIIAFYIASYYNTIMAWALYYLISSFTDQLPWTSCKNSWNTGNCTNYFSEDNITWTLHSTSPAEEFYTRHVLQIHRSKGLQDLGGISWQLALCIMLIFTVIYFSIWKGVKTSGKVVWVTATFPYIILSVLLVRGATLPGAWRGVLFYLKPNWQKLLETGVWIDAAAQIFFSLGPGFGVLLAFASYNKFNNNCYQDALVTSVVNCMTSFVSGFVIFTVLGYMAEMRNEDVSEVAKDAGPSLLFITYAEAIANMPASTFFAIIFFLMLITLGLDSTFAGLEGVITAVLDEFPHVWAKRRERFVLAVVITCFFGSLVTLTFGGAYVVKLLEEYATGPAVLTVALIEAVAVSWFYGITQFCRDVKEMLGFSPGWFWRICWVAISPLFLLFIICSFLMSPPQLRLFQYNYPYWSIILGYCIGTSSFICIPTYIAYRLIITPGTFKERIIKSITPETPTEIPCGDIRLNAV

## CCCN1C2CCC1[C@@H](C(=O)OC)[C@@H](c1ccc(SC)cc1)C2 (stereo partly specified)
[1]
  Ki: 5.7 nM
[2]
  Ratio Ki: 211
[3]
  Ki: 1200 nM
[4]
  Ratio: 16
[5]
  IC50: 74 nM

## COC(=O)[C@H]1[C@@H](c2ccc(SC)cc2)C[C@@H]2CC[C@H]1N2C
[1]
  Ki: 0.7 nM
[2]
  Ratio Ki: 314
[3]
  Ki: 220 nM
[4]
  Ratio: 24
[5]
  IC50: 9 nM

## COC(=O)[C@@H]1C2CCC(C[C@@H]1c1ccc(SC)cc1)N2 (stereo partly specified)
[1]
  Ki: 0.19 nM
[2]
  Ratio Ki: 110
[3]
  Ki: 21 nM
[4]
  Ratio: 0.8
[5]
  IC50: 28 nM

## CCCN1C2CCC1[C@@H](C(=O)OC)[C@@H](c1ccc(SCC)cc1)C2 (stereo partly specified)
[1]
  Ki: 49 nM
[2]
  Ratio Ki: > 41
[3]
  Ki: > 2000 nM
[4]
  Ratio: > 2
[5]
  IC50: 900 nM

## C=CCN1C2CCC1[C@@H](C(=O)OC)[C@@H](c1ccc(SC)cc1)C2 (stereo partly specified)
[1]
  Ki: 5.5 nM
[2]
  Ratio Ki: 364
[3]
  Ki: 2000 nM
[4]
  Ratio: 28
[5]
  IC50: 71 nM

## CCSc1ccc([C@H]2CC3CCC(N3)[C@H]2C(=O)OC)cc1 (stereo partly specified)
[1]
  Ki: 1.26 nM
[2]
  Ratio Ki: 94
[3]
  Ki: 118 nM
[4]
  Ratio: 0.7
[5]
  IC50: 177 nM

## COC(=O)[C@H]1[C@@H](c2ccc(SC(C)C)cc2)C[C@@H]2CC[C@H]1N2C
[1]
  Ki: 23 nM
[2]
  Ratio Ki: 7
[3]
  Ki: 129 nM
[4]
  Ratio: 8
[5]
  IC50: 16 nM

## COC(=O)[C@H]1[C@@H](c2ccc(S(C)(=O)=O)cc2)C[C@@H]2CC[C@H]1N2C
[1]
  Ki: 208 nM
[2]
  Ratio Ki: > 48
[3]
  Ki: > 10000 nM
[5]
  IC50: > 10000 nM

## COC(=O)[C@@H]1C2CCC(C[C@@H]1c1ccc(SC)cc1)N2CCCF (stereo partly specified)
[1]
  Ki: 3 nM
[2]
  Ratio Ki: 320
[3]
  Ki: 960 nM
[4]
  Ratio: 9
[5]
  IC50: 112 nM

## COC(=O)[C@H]1[C@@H](c2ccc([S+](C)[O-])c(Br)c2)C[C@@H]2CC[C@H]1N2C (stereo partly specified)
[1]
  Ki: 3.2 nM
[2]
  Ratio Ki: 216
[3]
  Ki: 690 nM
[4]
  Ratio: 9
[5]
  IC50: 76 nM

## COC(=O)[C@H]1[C@@H](c2ccc([S+](C)[O-])cc2)C[C@@H]2CC[C@H]1N2C (stereo partly specified)
[1]
  Ki: 4.3 nM
[2]
  Ratio Ki: 120
[3]
  Ki: 515 nM
[4]
  Ratio: 6
[5]
  IC50: 91 nM

## COC(=O)[C@H]1[C@@H](c2ccc(SC(F)(F)F)cc2)C[C@@H]2CC[C@H]1N2C
[1]
  Ki: 8 nM
[2]
  Ratio Ki: 238
[3]
  Ki: 1900 nM
[4]
  Ratio: 10
[5]
  IC50: 200 nM

## C=CCN1C2CCC1[C@@H](C(=O)OC)[C@@H](c1ccc(SCC)cc1)C2 (stereo partly specified)
[1]
  Ki: 47 nM
[2]
  Ratio Ki: > 43
[3]
  Ki: > 2000 nM
[4]
  Ratio: > 2
[5]
  IC50: 1100 nM

## CCSc1ccc([C@H]2CC3CCC([C@H]2C(=O)OC)N3CCCF)cc1 (stereo partly specified)
[1]
  Ki: 27 nM
[2]
  Ratio Ki: > 74
[3]
  Ki: > 2000 nM
[4]
  Ratio: 2
[5]
  IC50: 1200 nM

## COC(=O)[C@H]1[C@@H](c2ccc(SC)c(Br)c2)C[C@@H]2CC[C@H]1N2C
[1]
  Ki: 0.6 nM
[2]
  Ratio Ki: 202
[3]
  Ki: 121 nM
[4]
  Ratio: 12
[5]
  IC50: 10.1 nM

## CCSc1ccc([C@H]2C[C@@H]3CC[C@H]([C@H]2C(=O)OC)N3C)cc1
[1]
  Ki: 4.5 nM
[2]
  Ratio Ki: 260
[3]
  Ki: 1170 nM
[4]
  Ratio: 5
[5]
  IC50: 232 nM

## COC(=O)[C@H]1[C@@H](c2ccc(OC)cc2)C[C@@H]2CC[C@H]1N2C
[1]
  Ki: 4.3 nM
[3]
  Ki: 1110 nM
